Bioassay records from PubChem.
DTT redox prof – compounds producing H2O2 with reducing agent – biochemical, NIH compound library profiling, artefact control for MLSCN library redox annotation, primary screen. DTT-dependent redox cycling H2O2, phenol red/HRP absorbance; 100% = 100 µM peroxide control, 0% = buffer. 0.03% of 200,000 active. activation, % at 10 µM;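 active = activation of at least 50% relative to the plate's high and low controls in the primary single-dose screen; inactive = activation below 50%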;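 also: compound incubated with DTT at 0.8 mM final as the reducing agent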
L major viab – reduces viability of Leishmania major promastigotes | inhibition, % at 10 µM | resazurin fluorescence viability | 9% of 200,000 active; in the data active = inhibition above about 50%;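 also: promastigotes grown with compound for 44 hours at 28 °C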
T cruzi repl – T. cruzi replication inhibition | inhibition, % (concentration not given with the values) | T. cruzi beta-gal in NIH3T3, luminescence, 90 h | 1.4% of 300,000 active;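 active = mean inhibition across valid replicates above about 55%, limit read from the data; inconclusive = mean below that limit but half or more replicates reach it; inactive = mean below it, under half of replicates reach it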;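 also: signal also drops with host cell toxicity which is not excluded here; 0% = plate median of DMSO wells and 100% = zero luminescence signal; higher percent means less beta-gal luminescence so fewer parasites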
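Material: NIH/3T3 host cells with β-galactosidase reporter T. cruzi; Input: 5,000 host fibroblasts per well; Medium: DMEM, 2% fetal bovine serum; Compound: 50 nL DMSO compound solution per well; Schedule: 3 h host attachment, then at least 90 h co-culture; Detection: luminescent β-galactosidase signal after 60 min lysis.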
MPTP inh – blocks calcium-induced mitochondrial swelling; inhibition, % at 10 µM; AID 602449; isolated mouse mitochondria, Ca2+ swelling absorbance, 30 min; 1.4% of 360,000 active;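 active = inhibition of 50% or more, scaled per plate between neutral and stimulator controls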;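 also: 0% = DMSO wells given calcium and 100% = 1 mM EGTA wells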
Lipid droplet – modulators of hepatic lipid droplet formation; AML12 mouse hepatocytes, oleate lipid droplets, BODIPY imaging; inhibition, % at 6.5 µM; 0.4% of 240,000 active;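 active = lipid droplet intensity inhibited by at least 50%, with more than 500 cells counted; inconclusive = wells with under 300 cells, treated as cytotoxic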
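Technique: fluorescence imaging, 20x objective, two fields per well / Assay system: AML12 hepatocytes (mouse) / Measure: % inhibition of lipid droplet signal / Doses: 6.5 µM single-point dosing / Incubation: overnight exposure / Reagent: 100 µM oleic acid challenge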
* hit, by the source's call. This is one part of a sample in which hits are shown more often than they occur.

Screening CN(C)C(=O)CN1CCN(Cc2nc(CC3CC3)no2)CC1 returned T cruzi repl -9, MPTP inh -2 and Lipid droplet -11.
For Cc1ccc(S(=O)(=O)N2CCN(C(=O)C3CSC4(C)CCC(=O)N34)CC2)cc1C (configuration not stated) the results were T cruzi repl 13 and MPTP inh 0.
Screening O=C(NNC(=S)NC(=O)C12CC3CC(CC(C3)C1)C2)c1ccncc1 returned DTT redox prof 0, L major viab 78*, T cruzi repl -2, MPTP inh 8 and Lipid droplet -11.
Screening COc1ccccc1N1CCN(C2CCCN(C(=O)CCn3cncn3)C2)CC1 (configuration not stated) returned T cruzi repl -6, MPTP inh 0 and Lipid droplet -16.
For C[C@@H](NC(=O)c1[nH]cnc1C(=O)Nc1ccccc1F)c1ccccc1 the results were MPTP inh 1.
Screening CCn1c(SCC(=O)Nc2ccc(N3CCOCC3)cc2)nnc1-c1ccc(OC)cc1 returned DTT redox prof 0, L major viab 0, T cruzi repl -1, MPTP inh 8 and Lipid droplet 5.
`Cc1ccc(C)c(CN2C(=O)C3(OCCCO3)c3ccccc32)c1` gave DTT redox prof 1, L major viab 58*, T cruzi repl 17 and MPTP inh 5.
`O=C(NCc1ccco1)N1c2ccccc2Sc2ccccc21` gave DTT redox prof 0, L major viab 62*, T cruzi repl 17, MPTP inh 0 and Lipid droplet 1.
`COCCn1c(SCC(=O)N2CC(=O)Nc3ccccc32)nc2ccccc21` gave L major viab 52*, T cruzi repl -1, MPTP inh 1 and Lipid droplet 11.
Screening O=C(COc1ccc(F)cc1Cl)Nc1cc(S(=O)(=O)N2CCOCC2)ccc1N1CCCCC1 returned T cruzi repl 63*, MPTP inh 0 and Lipid droplet -11.
Screening CCn1c(SCC(=O)Nc2nc(C)c(C)s2)nc2cccnc21 returned DTT redox prof 1, L major viab 92*, T cruzi repl 5, MPTP inh 6 and Lipid droplet -16.
CN(C(=O)Cn1nnc(-c2cccnc2)n1)C1CCCCC1 was read as T cruzi repl -17 and Lipid droplet 42.
`Cc1cc(C)c2c(n1)nn1c(NCCCN(C)C)cc(C)nc21` gave DTT redox prof -1, L major viab 16, T cruzi repl -3 and MPTP inh 0.
For N#Cc1nc(-c2ccc(OCc3ccccc3)cc2)oc1NCCCn1ccnc1 the results were DTT redox prof 0, L major viab 52*, T cruzi repl 38, MPTP inh -5 and Lipid droplet -9.
CCOC(=O)CSc1nc(C)cc(C)c1C#N was read as DTT redox prof 5, L major viab -2, T cruzi repl -11, MPTP inh 5 and Lipid droplet 4.
Screening COc1ccccc1C(=O)NCC1(c2ccccc2)CCCC1 returned DTT redox prof 0, L major viab 7, T cruzi repl 9, MPTP inh -2 and Lipid droplet -10.
N#CC(C#N)=Cc1cccn1-c1ccc(S(N)(=O)=O)cc1 was read as DTT redox prof -1, L major viab 0, T cruzi repl -15, MPTP inh -1 and Lipid droplet 36.
CC(C)c1[nH]nc2c1C(C(C)C)C(C#N)=C(N)O2 (configuration not stated) was read as DTT redox prof -1, L major viab 69*, T cruzi repl inconclusive and MPTP inh -1.
`CCN1CCCC1CNc1ncnc2c1[nH]c1ccc(Cl)cc12` (configuration not stated) gave DTT redox prof 4, L major viab 96*, T cruzi repl 32 and MPTP inh 3.
Screening COc1cc2c3c(c1)C(C)=CC(C)(C)N3C(=O)C2=O returned DTT redox prof -1, L major viab 56*, T cruzi repl -3, MPTP inh 1 and Lipid droplet 12.
CCCCc1ccc(/C(C)=N/Nc2cc(N3CCOCC3)nc(C)n2)cc1 was read as T cruzi repl 62*, MPTP inh 1 and Lipid droplet 16.
For Cc1cccc(C(=O)NC(=S)N2CCN(C(=S)NC(=O)c3cccc(C)c3)CC2)c1 the results were L major viab 73*, T cruzi repl 5, MPTP inh -4 and Lipid droplet 3.
`Cn1c(=O)c2c(nc(NCCCN3CCOCC3)n2Cc2ccc(Cl)cc2)n(C)c1=O` gave DTT redox prof 0, L major viab 58*, T cruzi repl -18 and MPTP inh -2.
For COC(=O)Nc1ccc(S(=O)(=O)N2CCCCC2C(=O)O)cc1 (configuration not stated) the results were DTT redox prof -1, L major viab 1, T cruzi repl -4, MPTP inh -3 and Lipid droplet 10.
For COc1ccc(OC)c2sc(N(CCCN(C)C)C(=O)CCS(=O)(=O)c3ccccc3)nc12 the results were T cruzi repl 59* and MPTP inh -2.
`CCC1(c2ccc(F)cc2)NC(=O)N(CC(=O)Nc2cc(C)on2)C1=O` (configuration not stated) gave MPTP inh -1.
CCCC(=O)N1CCC1(C)C(=O)NS(=O)(=O)c1ccccc1Cl (configuration not stated) was read as MPTP inh -1.
Screening Cc1ccc(NC(=O)C2CCCN(S(=O)(=O)c3c(C)noc3C)C2)c(Br)c1 (configuration not stated) returned T cruzi repl -11, MPTP inh 0 and Lipid droplet 10.
`Cc1c(-c2ccc(Br)cc2)nc2ccccn12` gave DTT redox prof 0, L major viab 27, T cruzi repl -3, MPTP inh -2 and Lipid droplet -14.
Screening CCN(CC)C(=O)CSc1nc(-c2cccs2)cc(-c2cccs2)c1C#N returned DTT redox prof 2, L major viab 7, T cruzi repl 48, MPTP inh -1 and Lipid droplet 2.
COc1ccc(C(=O)NC(=S)Nc2ccc(CN3CCCCC3)cc2)cc1Cl was read as DTT redox prof 0, L major viab 99*, T cruzi repl 51, MPTP inh 0 and Lipid droplet 16.
Screening O=C(COC(=O)c1ccc2c(c1[N+](=O)[O-])C(=O)c1ccccc1C2=O)NC1CC1 returned DTT redox prof -1, L major viab -1, T cruzi repl 66*, MPTP inh 2 and Lipid droplet 0.
